{"source": "ChEMBL document CHEMBL1687863", "about": "“Terpenoids and norlignans from Metasequoia glyptostroboides” (J Nat Prod, 2011)", "tested_on": "HL-60", "test": "Cytotoxicity against human HL60 cells after 48 hrs by MTT assay", "assay_type": "functional, cell-based", "conditions": "HL-60, 48 h", "how_it_was_run": "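Cells seeded 12 h before treatment, then exposed continuously to a range of compound concentrations for 48 h. MTT added for a further 4 h, followed by 20% SDS and 12 h at room temperature. OD read at 595 nm; IC50 calculated by the Reed and Muench method.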"}
{"smiles": "COc1ccc([C@H]2[C@@H]([C@H](O)c3ccc(OC)c(OC)c3)OC[C@H]2O)cc1", "values": [{"measurement": "IC50", "result": "> 40", "unit": "µM"}]}
{"smiles": "OC[C@@H](O)[C@@H](/C=C/c1ccc(O)cc1)c1ccc(O)c(O)c1", "note": "[SEQUIRIN C]", "values": [{"measurement": "IC50", "result": 5.5, "unit": "µM"}]}
{"smiles": "C=CC(=C)CC[C@@H]1[C@@]2(C)CCC[C@](C)(COC(=O)/C=C/c3ccc(O)cc3)[C@@H]2CC[C@@]1(C)O", "values": [{"measurement": "IC50", "result": 14.3, "unit": "µM"}]}
{"smiles": "COc1ccc([C@H]2[C@@H]([C@H](OC(=O)[C@](OC)(c3ccccc3)C(F)(F)F)c3ccc(OC)c(OC)c3)OC[C@H]2OC(=O)[C@](OC)(c2ccccc2)C(F)(F)F)cc1", "values": [{"measurement": "IC50", "result": "> 40", "unit": "µM"}]}
{"smiles": "C=C[C@]1(C)CC2=C(C[C@@H]1O)[C@@]1(C)CCC[C@@](C)(C(=O)O)[C@@H]1CC2", "values": [{"measurement": "IC50", "result": "> 40", "unit": "µM"}]}
{"smiles": "COc1ccc([C@H]2[C@@H]([C@H](OC(=O)[C@@](OC)(c3ccccc3)C(F)(F)F)c3ccc(OC)c(OC)c3)OC[C@H]2OC(=O)[C@@](OC)(c2ccccc2)C(F)(F)F)cc1", "values": [{"measurement": "IC50", "result": "> 40", "unit": "µM"}]}
{"smiles": "COc1cc(/C=C/[C@@H](c2ccc(O)c(OC)c2)[C@H](O)CO)ccc1O", "note": "[METASEQUIRIN D]", "values": [{"measurement": "IC50", "result": "> 40", "unit": "µM"}]}
{"smiles": "C=C(C)C(CC)CC[C@@H](C)[C@H]1CC[C@@]2(C)[C@@H]3CC[C@@H](C(C)(C)O)[C@@]4(CCC(=O)O)C[C@@]34CC[C@]12C", "note": "(some centres not stated) [METASEGLYPTORIN A]", "values": [{"measurement": "IC50", "result": "> 40", "unit": "µM"}]}
{"smiles": "C=C1CC[C@H]2[C@](C)(O)[C@H](C)CC[C@]2(C)[C@H]1CC/C(C)=C/C(=O)O", "note": "[METASEQUOIC ACID C]", "values": [{"measurement": "IC50", "result": "> 40", "unit": "µM"}]}
{"smiles": "COc1cc([C@H]2[C@@H]([C@H](O)c3ccc(O)c(OC)c3)OC[C@H]2O)ccc1O", "note": "[METASEQUIRIN E]", "values": [{"measurement": "IC50", "result": "> 40", "unit": "µM"}]}
{"smiles": "COc1cc([C@@H](O)[C@H]2OC[C@@H](O)[C@H]2c2ccc(O)cc2)ccc1O", "note": "[METASEQUIRIN F]", "values": [{"measurement": "IC50", "result": "> 40", "unit": "µM"}]}
{"smiles": "C=C1C=C[C@@H](C(C)C)[C@]12CC=C(C(=O)O)CC2", "values": [{"measurement": "IC50", "result": "> 40", "unit": "µM"}]}
